Records with an inconclusive call do not appear.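 The calls were made as follows, unless noted: active = viability increase at or above a cutoff of the median across tested compounds plus 3 SD (cut at about 8.5% in these data, passing the limit was not always enough); inconclusive = some gains above the cutoff, reason not given; inactive = the rest.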
Columns and labels:
[1] = S. cerevisiae growth inhibition in permissive medium (OD615), pilot counter-assay for S. cerevisiae lifespan shortening project, permissive growth control (AID 705;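 active = growth inhibition above 25% in both replicates, a cutoff set 3 SD above the mean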); conditions: OD615, 24 h, at 10 µM, hits give high values
Outline: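 System: S. cerevisiae with engineered DeaD lifespan system. Medium: SC raffinose/galactose permissive medium. Doses: single compound dose of 10 µM, 0.25% DMSO final. Schedule: 24 h exposure, 30 °C. Measured by: OD615 turbidity read. Read-out: growth inhibition.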

[2] = S. cerevisiae growth inhibition in restrictive medium, OD615, pilot screen, restrictive growth control, yeast lifespan reduction project (AID 706;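 active = growth inhibition above a set limit, 3 SD over mean compound inhibition, in both replicates, cut at about 43% in these data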;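 also: modified DeaD lifespan yeast strain shifted to restrictive glucose medium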); conditions: OD615, 48 h, at 10 µM, hits give high values
Outline: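 Assay system – genetically modified Saccharomyces cerevisiae, DeaD replicative lifespan assay strain · Medium – CSMM-D glucose medium · Doses – 10 µM compound, 0.25% DMSO · Times – 4 h pre-incubation, 48 h exposure at 30 °C · Signal – optical density at 615 nm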

[3] = doxorubicin toxicity protection in MRP-1 cells – H69AR cells, CellTiter-Glo, duplicate, MRP-1 activator project, pilot screen (AID 807); conditions: H69AR viability with doxorubicin, CellTiter-Glo luminescence; at 10 µM; hits give high values;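 also: compound pretreatment 18-22 h then 72 h combined with doxorubicin; 0% = doxorubicin alone and 100% = vehicle without doxorubicin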
[4] = viability of HCT116 without oncogenic beta-catenin – human colon tumor cells, pilot screen (AID 823;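 active = cell viability at or below a set limit in both duplicate runs, the limit being the all-compound median minus 4 SD, cut at about 23% in these data, passing the limit was not always enough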;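 also: 0% = wells killed by 20 µM Hyamine and 100% = untreated DMSO cell wells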); conditions: HCT116 beta-catenin knockout viability, CellTiter-Glo, 60 h; at 10 µM; hits give low values
[5] = viability of PTEN-null HCT116 cells – cell-based, HCT116 clonal line, CellTiter-Glo, pilot screen (AID 824;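 active = viability at or below 27.92% in each of two runs, the all-compound median minus 4 SD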;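 also: 0% = 20 µM Hyamine control and 100% = vehicle cell control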); conditions: HCT116 PTEN-deleted viability, 60 h, at 10 µM, hits give low values
[6] = RAM pathway blockade in budding yeast – dse1pr::URA3 reporter, 5-FOA selection, pilot screen (AID 869;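 active = inhibition over a set limit, the all-compound mean plus 3 SD, in both replicate runs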;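 also: 0% = DMSO wells with no growth and 100% = 10 µM 1-NA-PP1 with full growth; RAM network block rescues cells from 5-FOA so hits raise OD615 growth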); conditions: S. cerevisiae dse1pr::URA3 5-FOA growth, OD615, 2 d; at 10 µM; hits give high values; strain carries analog-sensitive mutant Cbk1 kinase
[7] = RAM signaling pathway blockade in yeast – S. cerevisiae, Pdr1DBD-CYC8 efflux-inhibited sensitized strain, primary screen (AID 1298;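 active = RAM network inhibition above 8.4% in each of two replicates, 3 SD over the compound average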;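 also: 0% = DMSO untreated cells without growth and 100% = 10 µM 1-NA-PP1 full growth; higher means more yeast growth rescued from 5-FOA killing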); conditions: S. cerevisiae cbk1-as DSE1-URA3 strain, 5-FOA growth OD615, 2 d; at 50 µM; hits give high values

COc1ccc(CCNC(=O)c2cnccn2)cc1
inactive: growth inhibition [1] -10.1% | growth inhibition [2] -2.55% | viability increase [3] 0.3% | viability [4] 102% | viability [5] 87.2% | inhibition [6] 3.53% | RAM network inhibition [7] 2.5%

CC1(C(=O)NCc2cccnc2)CCC(=O)N1Cc1cccs1 (configuration not stated)
inactive: growth inhibition [1] -2.29% | growth inhibition [2] -1.24% | viability increase [3] 0.38% | viability [4] 108% | viability [5] 102% | inhibition [6] 0% | RAM network inhibition [7] 3.95%

CCOc1ccccc1C(=O)NC1CCN(Cc2nnnn2C2CCCC2)CC1
inactive: growth inhibition [1] -6.12% | growth inhibition [2] -7.94% | viability increase [3] -1.67% | viability [4] 102% | viability [5] 98.9% | inhibition [6] 0.9% | RAM network inhibition [7] 1.76%

CCCOC(=O)CSC1=C(C#N)C(c2ccccc2Cl)CC(=O)N1 (configuration not stated)
inactive: growth inhibition [1] 1.49% | growth inhibition [2] -25.7% | viability increase [3] -1.57% | viability [4] 66.3% | viability [5] 75.5% | inhibition [6] 1.75% | RAM network inhibition [7] 2.16%

COc1ccc(C2C(C#N)=C(N)Oc3n[nH]c(C)c32)cc1Cn1nnc2ccccc21 (configuration not stated)
inactive: growth inhibition [1] 2.33% | growth inhibition [2] -0.6% | viability increase [3] -5.95% | viability [4] 75.7% | viability [5] 77.9% | inhibition [6] 1.26% | RAM network inhibition [7] 7.2%

Cc1cccc(N(C)c2cc(C)nc3ncnn23)c1
inactive: growth inhibition [1] 2.75% | growth inhibition [2] 3.99% | viability increase [3] -1.19% | viability [4] 97.3% | viability [5] 99.6% | inhibition [6] 0.99% | RAM network inhibition [7] 4.73%

O=C1CC(c2nc3ccccc3[nH]2)CN1c1ccccc1F (configuration not stated)
inactive: growth inhibition [1] 3.64% | growth inhibition [2] -1.12% | viability increase [3] -0.52% | viability [4] 98.3% | viability [5] 92.5% | inhibition [6] 0.355% | RAM network inhibition [7] 1.89%

CC(C)N(CCc1ccncc1)C(=O)Nc1ccc(F)cc1
inactive: growth inhibition [1] 0.1% | growth inhibition [2] -7.37% | viability increase [3] -2.27% | viability [4] 102% | viability [5] 96.8% | inhibition [6] 1.21% | RAM network inhibition [7] 5.33%

CCN=C(NCC)SC1CC(=O)N(c2cccc(OC)c2)C1=O (configuration not stated)
inactive: growth inhibition [1] 5.98% | growth inhibition [2] 1.56% | viability increase [3] -1.43% | viability [4] 101% | viability [5] 94.6% | inhibition [6] 0.04% | RAM network inhibition [7] 7.47%

CC(C)NC(=O)CCCc1ccccc1
inactive: growth inhibition [1] -8% | growth inhibition [2] -14.1% | viability increase [3] -1.04% | viability [4] 92.1% | viability [5] 91.1% | inhibition [6] 1.2% | RAM network inhibition [7] -0.58%

Cc1nc2sc(C(c3cccs3)N3CCN(c4cccc(Cl)c4)CC3)c(O)n2n1 (configuration not stated)
inactive: growth inhibition [1] -5.61% | growth inhibition [2] 2.47% | viability increase [3] 2.07% | viability [4] 93.7% | viability [5] 83.5% | inhibition [6] 2.32% | RAM network inhibition [7] 5.45%

Cc1ccc(CNC(=O)c2cc3c(-c4ccc(Cl)cc4)nn(C)c3s2)o1
inactive: growth inhibition [1] -7.97% | growth inhibition [2] -5.61% | viability increase [3] -6.4% | viability [4] 53.9% | viability [5] 48.7% | inhibition [6] 3.25% | RAM network inhibition [7] 2.13%

Nc1ccc2nc3n(c(=O)c2c1)CCC3
inactive: growth inhibition [1] -2.62% | growth inhibition [2] 4.83% | viability increase [3] 1.87% | viability [4] 104% | viability [5] 108% | inhibition [6] 1.44% | RAM network inhibition [7] 3.92%

Cn1c(CSc2nc3ccc(Br)cc3[nH]2)nc2ccccc21
inactive: growth inhibition [1] -3.63% | growth inhibition [2] 12.1% | viability increase [3] 1.66% | viability [4] 90.8% | viability [5] 85.2% | inhibition [6] 1.4% | RAM network inhibition [7] 9.55%

COC(=O)c1ccc(NS(=O)(=O)c2ccc3c(c2)oc(=O)n3C)cc1
inactive: growth inhibition [1] -4.12% | growth inhibition [2] -3.33% | viability increase [3] 1.49% | viability [4] 103% | viability [5] 96.4% | inhibition [6] 0.69% | RAM network inhibition [7] 7.21%

O=C1CC(N2CCN(C/C=C/c3ccccc3)CC2)C(=O)N1CCc1ccccc1 (configuration not stated)
inactive: growth inhibition [1] -12.7% | growth inhibition [2] -9.45% | viability increase [3] -0.11% | viability [4] 72.8% | viability [5] 77.6% | inhibition [6] 1.02% | RAM network inhibition [7] 7.71%

COc1ccc2occ(C(=O)c3ccc(N=C(C)N(C)C)cc3)c2c1
inactive: growth inhibition [1] -7.86% | growth inhibition [2] -16.5% | viability increase [3] -1.53% | viability [4] 58.4% | viability [5] 70.1% | inhibition [6] 1.21% | RAM network inhibition [7] 0.89%

COc1cccc2c(=O)c(C/C=C(/C)Cl)c(C)[nH]c12
inactive: growth inhibition [1] -2.8% | growth inhibition [2] 5.71% | viability increase [3] -2.38% | viability [4] 97.5% | viability [5] 91.6% | inhibition [6] 0.075% | RAM network inhibition [7] -0.16%

Cc1cc(C)nc(SCCn2c(N3CCC(C)CC3)nc3c2c(=O)n(C)c(=O)n3C)n1
inactive: growth inhibition [1] -3.83% | growth inhibition [2] 0.625% | viability increase [3] 1.09% | viability [4] 99.9% | viability [5] 97.3% | inhibition [6] 1.71% | RAM network inhibition [7] 1.91%

COc1ccc(OC)c2sc(NC(=O)C3=COCCO3)nc12
inactive: growth inhibition [1] -14.8% | growth inhibition [2] 0.525% | viability increase [3] -2.76% | viability [4] 93% | viability [5] 90.9% | inhibition [6] 0.98% | RAM network inhibition [7] 3.16%

CC1CCCCN1CCNC(=O)c1cnn2ccccc12 (configuration not stated)
inactive: growth inhibition [1] -12.7% | growth inhibition [2] -9.32% | viability increase [3] -1.7% | viability [4] 101% | viability [5] 91.6% | inhibition [6] 2.58% | RAM network inhibition [7] 0.01%

CCOC(=O)Cc1nnc(NC(=O)CSc2nncn2C)s1
inactive: growth inhibition [1] -1.1% | growth inhibition [2] 7.44% | viability increase [3] -0.06% | viability [4] 98.5% | viability [5] 94.5% | inhibition [6] 1.5% | RAM network inhibition [7] 2.87%

COc1ccc(-n2nc3c(c2NC(=O)c2ccc(Br)cc2)CS(=O)C3)cc1 (configuration not stated)
inactive: growth inhibition [1] -4.15% | growth inhibition [2] 4.82% | viability increase [3] -2.41% | viability [4] 85.3% | viability [5] 91.5% | inhibition [6] 0.805% | RAM network inhibition [7] 2.87%

N#CC1=C2SCN(Cc3ccccc3)CN2C(=O)CC1c1ccccc1F (configuration not stated)
inactive: growth inhibition [1] -3.35% | growth inhibition [2] 15.7% | viability increase [3] -4.34% | viability [4] 90.4% | viability [5] 88.4% | inhibition [6] 1.01% | RAM network inhibition [7] 2.49%

O=C(OCN1C(=O)c2ccccc2C1=O)c1ccco1
inactive: growth inhibition [1] -3.8% | growth inhibition [2] 0.045% | viability increase [3] -2.17% | viability [4] 96.7% | viability [5] 93.3% | inhibition [6] 3.23% | RAM network inhibition [7] 3.35%

Nc1c(C(=O)Nc2ccc3c(c2)OCCO3)nnn1CCc1ccccc1
inactive: growth inhibition [1] -3.04% | growth inhibition [2] 3.6% | viability increase [3] -5.88% | viability [4] 39.1% | viability [5] 35.4% | inhibition [6] 1.43% | RAM network inhibition [7] 7.68%

COc1ccc(Cl)cc1Nc1nc(N2CCCC2)nc(N2CCCC2)n1
inactive: growth inhibition [1] 2.74% | growth inhibition [2] 2.22% | viability increase [3] 0.95% | viability [4] 95.5% | viability [5] 93.3% | inhibition [6] 0.095% | RAM network inhibition [7] 6.43%

Cc1c(C(=O)NCc2ccc3c(c2)OCO3)sc2nc(-c3ccc(F)cc3)cn12
inactive: growth inhibition [1] -13.8% | growth inhibition [2] -14.9% | viability increase [3] 0.84% | viability [4] 108% | viability [5] 105% | inhibition [6] 2.14% | RAM network inhibition [7] 6.3%

Nc1c(C(=O)NCc2cccnc2)sc(=S)n1-c1ccccc1
inactive: growth inhibition [1] 11.3% | growth inhibition [2] 25.7% | viability increase [3] -1.61% | viability [4] 90.3% | viability [5] 83.6% | inhibition [6] 2.5% | RAM network inhibition [7] 2.58%

COc1ccc(C2C(C(=O)c3ccco3)=C(O)C(=O)N2Cc2cccnc2)cc1OC (configuration not stated)
inactive: growth inhibition [1] -4.18% | growth inhibition [2] 6.84% | viability increase [3] -3.78% | viability [4] 102% | viability [5] 98.7% | inhibition [6] 0.875% | RAM network inhibition [7] 0.66%

Cc1c(NC2=C(Cl)C(=O)N(c3ccccc3)C2=O)c(=O)n(-c2ccccc2)n1C
inactive: growth inhibition [1] 8.25% | growth inhibition [2] 28.3% | viability increase [3] -6.66% | viability [4] 90.7% | viability [5] 94.4% | inhibition [6] 1.42% | RAM network inhibition [7] 3.28%

COc1ccc2oc(C(=O)C3CC3)c(NC(=O)CCCN3C(=O)c4ccccc4C3=O)c2c1
inactive: growth inhibition [1] 2.6% | growth inhibition [2] 6.11% | viability increase [3] -3.63% | viability [4] 102% | viability [5] 93.6% | inhibition [6] 0.995% | RAM network inhibition [7] 3.53%

Cn1c(=O)c2c(nc(NCCc3ccccc3)n2Cc2ccc(F)cc2)n(C)c1=O
inactive: growth inhibition [1] -4.81% | growth inhibition [2] -8.86% | viability increase [3] 1.3% | viability [4] 69.8% | viability [5] 55.3% | inhibition [6] 1.03% | RAM network inhibition [7] 5.94%

Cc1c(C(=O)N2CCCCC2)sc(N)c1C#N
inactive: growth inhibition [1] 4.06% | growth inhibition [2] 4.32% | viability increase [3] -0.95% | viability [4] 96% | viability [5] 95.2% | inhibition [6] -0.355% | RAM network inhibition [7] 1.18%

CCOC(=O)N1CCN(CC(=O)Nc2cc(OCC)ccc2OCC)CC1
inactive: growth inhibition [1] -8.3% | growth inhibition [2] -19.7% | viability increase [3] -6.22% | viability [4] 91.2% | viability [5] 93.8% | inhibition [6] 2.08% | RAM network inhibition [7] 7.52%

Cc1ccccc1NC(=O)C1CC(Cl)=CCC1C(=O)O (configuration not stated)
inactive: growth inhibition [1] -2.29% | growth inhibition [2] -0.385% | viability increase [3] -0.5% | viability [4] 101% | viability [5] 96.9% | inhibition [6] 1.52% | RAM network inhibition [7] 6.8%

From PubChem BioAssay
